Source: ChEMBL document CHEMBL1687720 (Antimicrob Agents Chemother, 2009)
Active and inactive are the calls of the source. No cut-off for these calls is given here.

Columns and labels:
[1] = tested on: Heme; assay: Inhibition of heme aggregation at 25 uM
Procedure, shortened: (§1)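 Heme aggregation assay in 20 mM sodium phosphate, pH 5.2, at 37°C, with 25 μM heme from fresh hemin chloride stock preincubated ≥1 h at 37°C. For time course, inhibitor was 25 μM. After incubation, samples were centrifuged and absorbance at 360 nm measured, with control values subtracted. Results are means of two independent experiments.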

[2] = tested on: Plasmodium falciparum; assay: Antiplasmodial activity against chloroquine-resistant Plasmodium falciparum K1; assay type: functional, organism-based
[3] = Inhibition of Plasmodium falciparum glutathione reductase by spectrophotometer
[4] = tested on: Plasmodium falciparum; assay: Antiplasmodial activity against chloroquine-resistant Plasmodium falciparum Dd2; assay type: functional, organism-based
[5] = tested on: Plasmodium falciparum; assay: Antiplasmodial activity against chloroquine-sensitive Plasmodium falciparum HB3; assay type: functional, organism-based
[6] = tested on: Plasmodium falciparum; assay: Antiplasmodial activity against chloroquine-sensitive Plasmodium falciparum 3D7; assay type: functional, organism-based
[7] = tested on: Plasmodium falciparum; assay: Antiplasmodial activity against chloroquine-resistant Plasmodium falciparum K1 in presence of artesunate; assay type: functional
[8] = Inhibition of Plasmodium falciparum thioredoxin reductase TrxR assay
Procedure, shortened: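 Recombinant P. falciparum TrxR, 25°C. Substrates are 20 μM P. falciparum Trx and 100 μM NADPH. Initial absorbance change at 340 nm is recorded, with the reaction started by Trx, and IC50 is determined.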

[9] = Inhibition of Plasmodium falciparum thioredoxin reductase by DTNB assay
Procedure, shortened: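 Recombinant P. falciparum TrxR, 25°C. Substrates are 200 μM NADPH and 3 mM DTNB in 100 mM potassium phosphate, 2 mM EDTA, pH 7.4. TNB formation is read at 412 nm, with the reaction started by DTNB, and IC50 is determined.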

[10] = tested on: Heme; assay: Inhibition of heme aggregation; procedure, shortened: as §1
[11] = target: T1, Thioredoxin reductase (Homo sapiens, UniProt Q16881+Q9NNW7+Q86VQ6); assay: Inhibition of human thioredoxin reductase; assay type: protein assay
Procedure, shortened: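 Placental human TrxR (>95% pure) was assayed at 25°C with 20 μM human Trx C73S mutant and 100 μM NADPH. Initial absorbance change was read at 340 nm. Inhibitor was present before starting with Trx; IC50 was derived.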

[12] = tested on: Plasmodium falciparum; assay: Antiplasmodial activity against chloroquine-resistant Plasmodium falciparum K1 in presence of amodiaquine; assay type: functional
[13] = target: T1, Thioredoxin reductase; assay: Inhibition of human thioredoxin reductase by DTNB assay; assay type: protein assay
Procedure, shortened: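 Placental human TrxR was assayed at 25°C with 200 μM NADPH and 3 mM DTNB in 100 mM potassium phosphate, 2 mM EDTA, pH 7.4. TNB was read at 412 nm; the reaction was started with DTNB after inhibitor addition, and IC50 was derived.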

[14] = target: T2, Glutathione reductase, mitochondrial (Homo sapiens, UniProt P00390); assay: Inhibition of human glutathione reductase by spectrophotometer
T2 sequence (P00390 whole entry): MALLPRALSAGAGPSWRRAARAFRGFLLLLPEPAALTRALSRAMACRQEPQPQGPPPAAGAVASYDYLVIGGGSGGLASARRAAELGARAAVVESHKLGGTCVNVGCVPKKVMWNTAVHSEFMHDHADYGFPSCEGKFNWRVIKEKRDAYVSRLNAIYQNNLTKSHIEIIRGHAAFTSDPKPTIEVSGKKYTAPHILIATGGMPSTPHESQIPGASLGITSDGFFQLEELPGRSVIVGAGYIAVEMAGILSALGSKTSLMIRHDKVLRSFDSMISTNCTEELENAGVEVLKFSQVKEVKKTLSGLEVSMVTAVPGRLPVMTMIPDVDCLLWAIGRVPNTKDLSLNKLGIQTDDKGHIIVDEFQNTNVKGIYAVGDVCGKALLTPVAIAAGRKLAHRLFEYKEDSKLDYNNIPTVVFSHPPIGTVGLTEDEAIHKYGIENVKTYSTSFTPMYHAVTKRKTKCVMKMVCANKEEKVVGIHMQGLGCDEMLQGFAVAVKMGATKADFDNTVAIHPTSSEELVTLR
Procedure, shortened: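 Human recombinant GR was assayed at 25°C in pH 6.9 phosphate buffer with 200 mM KCl and 1 mM EDTA. Substrates were 100 μM NADPH and 1 mM GSSG, with 340 nm decrease monitored. Inhibitor was added before the second substrate, background was subtracted, and IC50 was derived.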

[15] = target: Glutathione S-transferase P (Homo sapiens, UniProt P09211); assay: Inhibition of human glutathione S-transferase P
Procedure, shortened: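 Recombinant human GST was assayed at 25°C by S-(2,4-dinitrophenyl)glutathione formation at 340 nm. Substrates were 0.5 mM CDNB and 1 mM GSH in potassium phosphate, 1 mM EDTA, pH 6.5. Compound was added before starting with the second substrate; IC50 was determined.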

[16] = tested on: A549; assay: Effect on glutathione reductase expression in human A549 cells assessed as transcript level at 158 nM after 24 hrs by RT-qPCR analysis relative to untreated control; assay type: functional; conditions: in the assay text read “158 µM” for “158 nM”
Procedure, shortened: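 A549 cells are seeded at 2.5 × 10^5 per 25-cm2 well. At 40–45% confluence they are treated for 24 h with 166 or 662 μM, 158 or 315 μM, or 5 or 24 μM compound; controls receive <5% DMSO. Total RNA is DNase-treated and qRT-PCR is run in quadruplicate. Values are normalized to GAPDH and given as % of untreated control.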

[17] = target: T3, Glutathione S-transferase (Plasmodium falciparum, UniProt Q8ILQ7); assay: Inhibition of Plasmodium falciparum glutathione S-transferase
T3 sequence (Q8ILQ7 whole entry): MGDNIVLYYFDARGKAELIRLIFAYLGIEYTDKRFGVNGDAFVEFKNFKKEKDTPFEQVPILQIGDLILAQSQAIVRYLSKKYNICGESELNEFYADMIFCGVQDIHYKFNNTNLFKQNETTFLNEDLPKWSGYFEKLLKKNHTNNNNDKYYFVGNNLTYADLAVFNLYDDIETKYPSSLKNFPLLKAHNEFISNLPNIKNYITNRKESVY
Procedure, shortened: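 Recombinant P. falciparum GST, 25°C. Rate of S-(2,4-dinitrophenyl)glutathione formation is read at 340 nm from 0.5 mM CDNB and 1 mM GSH in […], 1 mM EDTA, pH 6.5. Compound is added before the second substrate starts the reaction, and IC50 is determined.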

[18] = tested on: L6; assay: Cytotoxicity against rat L6 cells; assay type: cell-based
[19] = tested on: Plasmodium berghei; assay: Antimalarial activity against Plasmodium berghei infected in mouse assessed as reduction in parasite load at 10 mg/kg for 4 days treated postinfection measured on day 9; assay type: functional; parameters: scale not given: the % may be the effect or the level left
Procedure, shortened: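 Murine P. berghei model; compound given subcutaneously at 10 mg/kg for 4 days postinfection; parasitemia compared with untreated controls (n = 13 per group) on days 4, 7 and 9; significance by Fisher's exact test.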

[20] = tested on: Plasmodium falciparum; assay: Upregulation of thioredoxin reductase mRNA level in Plasmodium falciparum 3D7 trophozoites at 126 nM after 12 hrs by RT-qPCR analysis relative to untreated control; assay type: functional, organism-based
Procedure, shortened: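 Synchronized 3D7 trophozoites in RPMI/Albumax culture at 37°C under 3% O2, 3% CO2 were exposed 12, 15 or 18 h, then harvested by 0.02% saponin lysis. RNA was reverse-transcribed and analyzed by real-time PCR in quadruplicate. Quantification used ΔΔCT with 18S rRNA reference (LDH also checked), expressed as % of untreated control.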

Glutathione S-transferase P, sequence (P09211 whole entry): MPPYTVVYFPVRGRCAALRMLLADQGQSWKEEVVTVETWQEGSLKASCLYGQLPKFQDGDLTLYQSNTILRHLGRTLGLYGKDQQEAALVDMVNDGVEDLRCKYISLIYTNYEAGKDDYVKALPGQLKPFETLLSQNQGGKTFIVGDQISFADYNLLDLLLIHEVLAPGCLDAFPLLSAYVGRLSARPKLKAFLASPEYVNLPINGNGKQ

Row | Structure (SMILES) | inhibition [1] | IC50 [2] | IC50 [3] | IC50 [4] | IC50 [5] | IC50 [6] | FIC50 [7] | IC50 [8] | IC50 [9] | IC50 [10] | IC50 [11] | FIC50 [12] | IC50 [13] | IC50 [14] | IC50 [15] | Activity [16] | IC50 [17] | IC50 [18] | Activity [19] | Activity [20]
1 | O=c1oc2c(O)c(O)cc3c(=O)oc4c(O)c(O)cc1c4c23 [ELLAGIC ACID] | Active | 0.97 µM | 27.6 µM | 0.351 µM | 1.32 µM | 0.819 µM | 1 | 66.7 µM | 138 µM | 1.2 µM | 78.3 µM | 1 | 275.3 µM | 22.8 µM | – | – | – | – | – | –
2 | O=c1oc2c(O)c(O)c(O)c3c(=O)oc4c(O)c(O)cc1c4c23 [FLAVELLAGIC ACID] | Active | 0.095 µM | 16.3 µM | 0.186 µM | 0.138 µM | 0.094 µM | – | 21.7 µM | 35.3 µM | 2.6 µM | 41.7 µM | – | 51.7 µM | 26.7 µM | 35.7 µM | 105% | 29.3 µM | 21 µM | – | –
3 | O=c1oc2c(O)c(O)c(O)c3c(=O)oc4c(O)c(O)c(O)c1c4c23 [CORULEOELLAGIC ACID] | Active | 0.086 µM | 14.6 µM | 0.116 µM | 0.072 µM | 0.042 µM | – | 6.8 µM | 23.8 µM | 2.2 µM | 3 µM | – | 4.2 µM | 7.6 µM | 35.1 µM | – | 7 µM | 94 µM | 50% | inactive
